High-throughput results (PubChem BioAssay)
Mcl1-Noxa inh – Mcl-1/Noxa interaction inhibition. hit rate 1.5% among 220,000. TR-FRET Mcl-1/Noxa peptide binding, 2 h. inhibition, % at 21.7 µM. Q07820;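 active = compounds that cut the protein-peptide binding signal by more than 50% relative to plate controls in a single-dose test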;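 also: His-tagged Mcl-1 with rhodamine Noxa BH3 peptide and terbium anti-His antibody; 0% = Mcl-1 plus Noxa peptide wells and 100% = peptide-only wells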
Target sequence (Q07820 whole entry, looked up): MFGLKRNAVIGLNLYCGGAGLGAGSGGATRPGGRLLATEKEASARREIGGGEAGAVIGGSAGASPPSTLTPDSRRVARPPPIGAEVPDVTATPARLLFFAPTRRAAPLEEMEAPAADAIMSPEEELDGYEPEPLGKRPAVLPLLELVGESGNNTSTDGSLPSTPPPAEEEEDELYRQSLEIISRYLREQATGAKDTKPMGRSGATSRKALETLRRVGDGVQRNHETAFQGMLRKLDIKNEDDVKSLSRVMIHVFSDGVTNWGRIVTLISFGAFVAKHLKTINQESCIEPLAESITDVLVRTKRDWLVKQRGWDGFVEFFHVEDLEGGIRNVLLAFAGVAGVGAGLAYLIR
Mcl1 Bid PPI – disrupts binding of human Mcl-1 to Bid peptide | Q07820 | hit rate 0.97% among 220,000 | TR-FRET Mcl-1/Bid-Dy647 peptide binding, 1536-well | AID 1021 | inhibition, % at 21.7 µM;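 active = compounds that cut the binding signal by more than half at the single screening dose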;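 also: His-tagged Mcl-1 with europium anti-His antibody binding Bid BH3 peptide; 0% = Mcl-1 plus peptide wells and 100% = peptide-only wells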
Hck-Nef inh – human Hck-Nef kinase inhibition. P08631. inhibition, % at 20 µM. Recombinant Hck-YEEI plus Nef, Z-Lyte FRET kinase assay. hit rate 0.68% among 220,000;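 active = Hck-Nef kinase inhibition above about 50%, limit read from the data; inactive = inhibition below that limit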;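 also: 0% = DMSO with Hck plus Nef and 100% = Hck alone without Nef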
14-3-3 Bad inh – disrupts binding of bovine 14-3-3 zeta to phospho-Bad peptide; inhibition, % at 21.7 µM; hit rate 0.71% among 220,000; TR-FRET 14-3-3zeta/Dy647-pBad peptide displacement, 1 h;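 active = inhibition above about 70%, limit read from the data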;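 also: 0% = full 14-3-3 plus peptide FRET controls and 100% = background without 14-3-3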
Target sequence (P63103 whole entry, looked up): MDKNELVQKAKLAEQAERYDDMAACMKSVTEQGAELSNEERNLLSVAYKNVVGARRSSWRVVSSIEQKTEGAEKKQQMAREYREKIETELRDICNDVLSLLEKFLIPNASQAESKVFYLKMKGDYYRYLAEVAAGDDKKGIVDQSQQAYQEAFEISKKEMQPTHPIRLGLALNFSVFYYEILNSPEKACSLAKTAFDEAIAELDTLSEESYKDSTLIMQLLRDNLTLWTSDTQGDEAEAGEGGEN
Calb biofilm kill – mixture kills Candida albicans biofilm cells | C. albicans biofilm persisters + clotrimazole, fluorescence viability; primary screen in compound mixtures of four per well | inhibition, % at 7.6 µM | hit rate 0.02% among 120,000 | AID 1242;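 active = inhibition above 30.3% in the primary screen of four-compound pools, then above 30% when the compound was retested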;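 also: compounds exposed to preformed 24 h biofilms for 48 h; 0% = untreated biofilm control and 100% = clotrimazole plus chlorhexidine kill blank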
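Probe or stimulus – Clotrimazole 50 µg/mL co-treatment · System – C. albicans biofilms · Schedule – 24 h biofilm formation, then 48 h compound exposure, 37 °C · Evaluation – percent inhibition of biofilm viability · Technique – 2-h Alamar Blue fluorescence, 535/590 nm excitation/emission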
Mcl-1 Bim block – inhibitors of Bim-Mcl-1 interaction, human | Bead-based flow cytometry, Bim peptide-Mcl-1 binding | AID 1009 | hit rate 0.1% among 190,000 | inhibition, % at 10 µM; in the data active = inhibition above about 40%;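 also: 0% = no compound tracer wells and 100% = peptide blocker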
Numbers without * were called inactive; · = no result shown; [ ] = dose if it differs, or a comment. The list is not random: actives were taken first. Their share in the collection is about 3.2%.

SMILES	Mcl1-Noxa inh	Mcl1 Bid PPI	Hck-Nef inh	14-3-3 Bad inh	Calb biofilm kill	Mcl-1 Bim block
COc1cc(/C=C(\C#N)c2nc3ccc(C)cc3[nH]2)cc([N+](=O)[O-])c1O	81*	-47	29	3	15	11
CCOC(=O)C1CCCN(Cc2ccc3c(c2)OCO3)C1 (stereo not drawn)	36	33	-23	75*	7	-2
Cc1cccc(C2C3=C(Nc4[nH]n(-c5ccccc5)c(=O)c42)c2ccccc2C3=O)c1 (stereo not drawn)	65*	-38	19	-1	10	-4
COC(=O)CSc1nnc(CNC(=O)c2ccc(S(=O)(=O)N3CCOCC3)cc2)n1C	2	-11	10	1	14	0
Cc1ccc2c(c1)c(C1=NC(=S)NC1=O)c(O)n2C	55*	26	33	7	18	0
CCCc1nc(-c2ccc(-c3ccc(F)cc3)cc2)no1	4	1	3	9	·	0
S=c1[nH]nc(-c2ccco2)n1/N=C/c1ccc(Cl)cc1Cl	33	-22	0	16	·	3
CN(CC(=O)O/N=C(\N)c1ccc([N+](=O)[O-])cc1)S(=O)(=O)c1ccccc1	83*	11	0	7	·	95*
CN1CCCN(Cc2ccccc2C(F)(F)F)CC1	10	31	-6	81*	·	-4
COc1cc(/C=N/NC(=O)c2cc(-c3ccc4c(c3)OCO4)n[nH]2)ccc1O	55*	1	3	2	9	9
CCOc1ccc(OCC)c(NC(=O)CN2CCN(c3cccc(C)c3)CC2)c1	24	46	-18	42	·	-5
O=C(c1cccs1)N1CCN(Cc2ccncc2)CC1	17	12	1	73*	·	0
O=C(COC(=O)CCSc1ccccc1)NCc1ccccc1	14	-11	23	-6	11	-1
CCC(=O)Nc1c(S(=O)(=O)c2ccccc2)c2nc3ccccc3nc2n1C(C)c1ccccc1 (stereo not drawn)	23	25	75*	7	9	0
O=C(O)c1ccc(NC2=C/C(=N/S(=O)(=O)c3ccccc3)c3ccccc3C2=O)cc1	93*	-2	12	31	17	3
CCN1C(=O)N(C(C)=O)C2C1N(C(C)=O)C(=O)N2C(C)=O (stereo not drawn)	-1	53*	21	-8	16	-1
COc1ccc2o/c(=N\O)c(C(=O)Nc3ccccc3OC)cc2c1	60*	14	7	4	·	-7
CCc1cc2c3c(c(=O)oc2cc1O)CCCC3	12	-9	91*	-2	·	1
CCCCC(CC)C(=O)NCCCN1CCN(CCCNC(=O)C(CC)CCCC)CC1 (stereo not drawn)	7	-7	-4	-5	·	-2
CCOc1ccc(S(=O)(=O)NN=C2CCN(C(C)=O)CC2)cc1	4	-39	2	-2	13	0
O=C1CCCC2=C1C(c1ccccc1)C1C(=O)c3ccccc3C1=N2 (stereo not drawn)	58*	-68	-4	-29	18	0
O=C1SC(c2ccccc2)=N/C1=C/c1ccco1	-3	-8	9	2	·	4
COc1ccccc1CCc1nnc(CCC(=O)NCCCOc2cccnc2)o1	-1	-23	1	-16	18	-1
O=C(CCCCCn1c(=O)[nH]c2ccsc2c1=O)N1CCN(C2CCCCC2)CC1	3	-21	1	-1	·	0
Cc1ccc(NC(=O)/C(C#N)=C(\N)C(Cl)(Cl)Cl)nc1	8	-4	39	12	17	5
SMILES	Mcl1-Noxa inh	Mcl1 Bid PPI	Hck-Nef inh	14-3-3 Bad inh	Calb biofilm kill	Mcl-1 Bim block
CCOC(=O)c1ccc(NC(=O)Oc2ccccc2)cc1	15	100*	1	-5	·	2
Cn1cc([N+](=O)[O-])c(C(=O)Nc2ccc(-c3nc4ccccc4o3)cc2)n1	12	-3	23	6	19	·
CCCCn1c(NC(=O)c2ccco2)c(S(=O)(=O)c2ccc(C)cc2)c2nc3ccccc3nc21	38	1	49	6	21	0
CCN(CC)S(=O)(=O)c1ccc(C)c(NC(=O)COC(=O)[C@@H]2CCCN2C(=O)c2cccs2)c1	10	2	23	-5	17	-2
Cc1ccccc1NC(=O)c1cc(S(=O)(=O)N2CCCCC2)cs1	-9	-20	5	2	·	-5
O=c1c(-c2nc3ccccc3s2)cccn1Cc1ccccc1	9	11	8	-1	·	-1
Cc1[nH]n(-c2ccccc2)c(=O)c1N=Nc1ccc2c(c1)OCO2	20	-27	23	-5	13	-1
Cc1ccc(C)c(NC2=C(Cl)C(=O)OC2OC(=O)c2ccco2)c1 (stereo not drawn)	57*	3	0	-7	·	-2
O=C(COc1cccc(Br)c1)N/N=C1\CCSC1	-11	-1	-9	-7	16	-3
COc1cc(C)ccc1OCCCCN1CC(C)OC(C)C1 (stereo not drawn)	29	52*	0	25	·	-2
COc1ccc(/C=C2\CCCC(C(=O)C(F)(F)F)=C2O)cc1OC	-3	-20	-5	48	8	2
CCOC(=O)C1=C(C)C(c2ccc(OC)cc2OC)NC(=O)N1 (stereo not drawn)	3	-9	1	1	·	-5
Cc1ccc2cccc(Oc3ncnc4scc(-c5ccc(Cl)cc5)c34)c2n1	31	99*	-2	13	7	-8
Cc1sc(N)c(C(=O)c2ccccc2Cl)c1C	20	-51	20	-7	8	-4
CCOc1ccc(C(=O)N/N=C/c2ccc(-c3ccc(S(=O)(=O)Nc4ncccn4)cc3)o2)cc1	46	-22	16	6	·	0
C=CCNC(=S)NN=C1CCCCCCC1	-10	-47	16	-5	-6	0
O=C(Nc1cccc(F)c1)NC1CCN(Cc2ccccc2)CC1	36	-73	-21	-1	7	2
O=[N+]([O-])c1cc(Br)cc(C=Nc2ccc3c(c2)OCO3)c1O	55*	0	40	16	17	·
CCCCCCc1cc2cc(C(N)=O)c(=N)oc2cc1O	-10	-24	72*	15	·	-2
O=C(Nc1cccc(Cl)c1)Nc1nnc(-c2ccncc2)s1	91*	44	57*	81*	14	0
O=[n+]1c2c(n([O-])c3ccccc31)CCCC2	-14	-46	0	0	·	-2
CC(=O)OCC(OC(C)=O)C(OC(C)=O)C(OC(C)=O)C(=O)Nc1cccc(C)c1 (stereo not drawn)	2	-9	14	5	-5	·
